{"data": "Assay results collected from several papers", "target": "Serine/threonine-protein kinase haspin (HASPIN, Homo sapiens, UniProt Q8TF76)", "Sequence (Q8TF76 1-798, as in one of the studies)": "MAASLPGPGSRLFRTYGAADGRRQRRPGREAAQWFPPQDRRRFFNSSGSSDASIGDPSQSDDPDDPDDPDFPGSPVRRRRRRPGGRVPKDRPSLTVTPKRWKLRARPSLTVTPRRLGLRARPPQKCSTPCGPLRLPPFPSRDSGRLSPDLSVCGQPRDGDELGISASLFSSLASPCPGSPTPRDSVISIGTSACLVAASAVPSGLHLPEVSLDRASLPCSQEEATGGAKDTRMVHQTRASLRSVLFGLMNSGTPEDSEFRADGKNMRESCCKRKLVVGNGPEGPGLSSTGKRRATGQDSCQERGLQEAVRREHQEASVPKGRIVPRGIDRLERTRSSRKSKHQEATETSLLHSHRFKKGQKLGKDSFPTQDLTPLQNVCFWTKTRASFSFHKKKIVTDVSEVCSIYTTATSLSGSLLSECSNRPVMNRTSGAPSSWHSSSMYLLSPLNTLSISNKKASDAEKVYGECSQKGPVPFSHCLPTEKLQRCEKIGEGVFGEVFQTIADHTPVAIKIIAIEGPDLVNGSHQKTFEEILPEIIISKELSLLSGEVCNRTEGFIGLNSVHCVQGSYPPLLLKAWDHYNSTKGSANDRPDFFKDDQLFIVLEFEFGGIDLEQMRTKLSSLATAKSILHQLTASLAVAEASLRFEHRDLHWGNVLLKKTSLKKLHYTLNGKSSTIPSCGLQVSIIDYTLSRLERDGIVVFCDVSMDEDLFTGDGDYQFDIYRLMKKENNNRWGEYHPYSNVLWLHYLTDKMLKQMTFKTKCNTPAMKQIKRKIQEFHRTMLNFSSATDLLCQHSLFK", "note": "Lines come from different studies, so protocols differ."}
{"SMILES": "c1cnn2ncc(-c3ccnc(N4CCC45COC5)n3)c2c1", "assay": "binding", "conditions": "1 µM", "remaining binding": "0.6%"}
{"SMILES": "O=C(Nc1cnc(Oc2ccc(F)cc2)nc1)N1CCc2ncccc2[C@@H]1c1ccc(F)cc1", "assay": "cell-free assay, competition with immobilised ligand", "conditions": "1 µM", "remaining binding": "93%"}
{"SMILES": "FC(F)(F)Oc1cccc(-c2cnc3ccc(-c4ccncc4)nn23)c1", "assay": "binding, competition with immobilised ligand", "conditions": "5 µM", "remaining binding": "4.6%"}
{"SMILES": "O=C(c1ccc(Nc2ncc(Cl)c(-c3cc4ccccc4s3)n2)cc1)N1CCC(N2CCCC2)CC1", "assay": "binding, competition with immobilised ligand", "conditions": "1 µM", "remaining binding": "67%"}
{"SMILES": "COc1ccc2cc(OCC3(C(=O)O)CN(C(=O)c4ccc(F)cc4)C3)ccc2c1", "assay": "cell-free assay, competition with immobilised ligand", "conditions": "1 µM", "remaining binding": "100%"}
{"SMILES": "CN(CCCC(F)(F)F)c1nccc(-c2cnn3ncccc23)n1", "assay": "binding", "conditions": "1 µM", "remaining binding": "11%"}
{"SMILES": "C[C@@H](c1ccc(-n2cnc3c(N)ncnc32)cc1)N1CCc2nn(C)c(Cc3ccccc3)c2C1=O", "assay": "binding, competition with immobilised ligand", "conditions": "0.1 µM", "remaining binding": "79%"}
{"SMILES": "c1cncc(-c2cccc(Nc3nccc(NC4CCCCC4)n3)c2)c1", "assay": "binding, competition with immobilised ligand", "conditions": "10 µM", "remaining binding": "23%"}
{"SMILES": "O=C(Nc1c[nH]nc1C(=O)NC1CCNCC1)c1cc(F)cc(F)c1", "assay": "binding, competition with immobilised ligand", "conditions": "1 µM", "remaining binding": "96%"}
{"SMILES": "CNC(=O)[C@@H]1CC[C@@H](n2c(-c3ccc4cnccc4c3)nc3ccc(C(=O)NCc4cccc(C(N)=O)c4)cc32)C1", "assay": "binding, competition with immobilised ligand", "conditions": "1 µM", "remaining binding": "99%"}
{"SMILES": "CN(c1nccc(-c2cnn3ncccc23)n1)C1CC1", "assay": "binding", "conditions": "1 µM", "remaining binding": "18%"}
{"SMILES": "NS(=O)(=O)c1cc(NC(=O)Cc2ccccc2)ccc1Oc1cccc(Cl)c1", "assay": "cell-free assay, competition with immobilised ligand", "conditions": "1 µM", "remaining binding": "100%"}
{"SMILES": "N[C@H]1CCN(c2nccc(-c3cnn4ncccc34)n2)C1", "assay": "binding", "conditions": "1 µM", "remaining binding": "0.4%"}
{"SMILES": "COc1ncc2cc3ccccc3nc2c1C#N", "assay": "cell-free assay, competition with immobilised ligand", "conditions": "5 µM", "remaining binding": "51%"}
{"SMILES": "COc1ccnn2ncc(-c3ccnc(N(C)C)n3)c12", "assay": "binding", "conditions": "1 µM", "remaining binding": "1.8%"}
{"SMILES": "CS(=O)(=O)N1CCCC(NC(=O)[C@H](CCC2CCCCC2)NC(=O)c2ccc(CNc3ncnc4c3nnn4-c3ccccc3)cc2)C1 (stereo partly shown)", "assay": "cell-free assay, competition with immobilised ligand", "conditions": "0.1 µM", "remaining binding": "100%"}
{"SMILES": "CC1CCCN1c1nccc(-c2cnn3ncccc23)n1 (stereo not shown)", "assay": "binding", "conditions": "1 µM", "remaining binding": "21%"}
{"SMILES": "CCS(=O)(=O)c1cc2cc(C[C@@](O)(CC(C)(C)c3ccc(F)cc3C(N)=O)C(F)(F)F)[nH]c2cn1", "assay": "cell-free assay, competition with immobilised ligand", "conditions": "1 µM", "remaining binding": "80%"}
{"SMILES": "O=C(NCCCN1CCOCC1)c1ccc(Nc2nccc(-c3cc4ccccc4s3)n2)cc1", "assay": "binding, competition with immobilised ligand", "conditions": "1 µM", "remaining binding": "80%"}
{"SMILES": "Cn1nc(C(F)(F)F)cc1-c1cnc(N2CCc3cc(S(=O)(=O)Nc4c(F)cc(Cl)cc4F)cc(N4CCCC4=O)c32)nc1", "assay": "cell-free assay, competition with immobilised ligand", "conditions": "1 µM", "remaining binding": "68%"}
{"SMILES": "C[C@H]1CCN(c2nccc(-c3cnn4ncccc34)n2)C1", "assay": "binding", "conditions": "1 µM", "remaining binding": "2.1%"}
{"SMILES": "Cc1cnc(Nc2ccc(C(=O)N3CCC(N4CCCC4)CC3)cc2)nc1-c1cc2ccccc2s1", "assay": "binding, competition with immobilised ligand", "conditions": "1 µM", "remaining binding": "83%"}
